Measurements collected from several papers.
Protocols differ between the studies behind these lines.
Target: Mitogen-activated protein kinase 1 (MAPK1, Homo sapiens, UniProt P28482)

O=C(NCCCN1CCOCC1)c1ccc(Nc2nccc(-c3cc4ccccc4s3)n2)cc1
remaining binding (binding, competition with immobilised ligand; 1 µM): 89%

CCCCN(CCCC)C(=O)CN1C[C@@H](c2cc(OC)c3c(c2)OCO3)[C@H](C(=O)O)[C@H]1CC(C)(C)CCC
remaining binding (cell-free assay, competition with immobilised ligand; 1 µM): 82.1%

CCN1CCN(Cc2ccc(C(=O)Nc3ccc(C)c(Oc4ccc5c(c4)CC(=O)N5)c3)cc2C(F)(F)F)CC1
remaining binding (binding, competition with immobilised ligand; 1 µM): 100%

O=C(Nc1c[nH]nc1C(=O)NC1CCNCC1)c1cc(F)cc(F)c1
remaining binding (binding, competition with immobilised ligand; 1 µM): 100%

CN(C)c1nccc(-c2cnn3ncccc23)n1
remaining binding (binding; 1 µM): 100%

FC(F)(F)c1ccc2c(c1)nc(-c1cccnc1)n2C1CC1
remaining binding (cell-free assay, competition with immobilised ligand; 1 µM): 100%

FC(F)(F)Oc1cccc(-c2cnc3ccc(-c4ccncc4)nn23)c1
remaining binding (cell-free assay, competition with immobilised ligand; 5 µM): 100%

Cn1nc(C(F)(F)F)cc1-c1cnc(N2CCc3cc(S(=O)(=O)Nc4c(F)cc(Cl)cc4F)cc(N4CCCC4=O)c32)nc1
remaining binding (cell-free assay, competition with immobilised ligand; 1 µM): 100%

COc1cnc(Nc2cccc(S(N)(=O)=O)c2)nc1N1CCN(c2ccccc2)C(=O)C1
remaining binding (binding, competition with immobilised ligand; 1 µM): 100%

O=C(c1ccc(Nc2ncc(Cl)c(-c3ccc(Cl)s3)n2)cc1)N1CCC(N2CCCC2)CC1
remaining binding (binding, competition with immobilised ligand; 1 µM): 100%

CNC(=O)[C@@H]1CC[C@@H](n2c(-c3ccc4cnccc4c3)nc3ccc(C(=O)NCc4cccc(C(N)=O)c4)cc32)C1
remaining binding (binding, competition with immobilised ligand; 1 µM): 91%

CN(c1nccc(-c2cnn3ncccc23)n1)C1CC1
remaining binding (binding; 1 µM): 100%

Cn1nc(C(=O)NCc2ccc(C(=O)O)cc2)cc1-c1ccc2[nH]ccc2c1
remaining binding (cell-free assay, competition with immobilised ligand; 0.1 µM): 94%

N[C@H]1CCN(c2nccc(-c3cnn4ncccc34)n2)C1
remaining binding (binding; 1 µM): 100%

CCCOc1ccc([C@@H]2[C@@H](C(=O)O)[C@H](c3ccc4c(c3)OCO4)CN2CC(=O)Nc2c(CC)cccc2CC)cc1
remaining binding (cell-free assay, competition with immobilised ligand; 1 µM): 100%

CN(C)c1nccc(-c2cnc3ncccn23)n1
remaining binding (binding; 1 µM): 81%

COc1cccc(CNC(=O)c2nc3scc(COCc4ccc(C(=O)O)cc4)c3c(=O)[nH]2)c1
remaining binding (cell-free assay, competition with immobilised ligand; 1 µM): 100%

c1cncc(-c2cccc(Nc3nccc(NC4CCCCC4)n3)c2)c1
remaining binding (binding, competition with immobilised ligand; 10 µM): 92%

C[C@@H]1CCN(c2nccc(-c3cnn4ncccc34)n2)C1
remaining binding (binding; 1 µM): 88%

Cc1cnc(Nc2ccc(C(=O)N3CCC(N4CCCC4)CC3)cc2)nc1-c1cc2ccccc2s1
remaining binding (binding, competition with immobilised ligand; 1 µM): 100%

F[C@@H]1CCN(c2nccc(-c3cnn4ncccc34)n2)C1
remaining binding (binding; 1 µM): 100%

CNC(=O)Nc1ccc2c(c1)[C@@]1(CC2)OC(=O)N(CC(=O)N(Cc2ccc(F)cc2)[C@@H](C)C(F)(F)F)C1=O
remaining binding (cell-free assay, competition with immobilised ligand; 1 µM): 91%
